# Bioassay records deposited in PubChem BioAssay by Johns Hopkins Ion Channel Center.
# TRPC4 PAM = allosterically enhances the mouse TRPC4 cation channel. Q9QUQ5. HEK293 TRPC4beta/mu-opioid, DAMGO EC20, Fluo-4 Ca2+ flux; hits give high values. B-score at 10 µM. actives 0.42% (n = 310,000). AID 2227;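 active = B-score of calcium response area above 5 SD of library B-scores, with initial fluorescence ratio within 5 SD of library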;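 note: B-score of integrated fluorescence ratio over time as area under calcium response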
# TRPC6 activator = mouse TRPC6 channel activation. Q61143. HEK293-TRPC6 membrane potential dye fluorescence; hits give high values. B-score at 10 µM. actives 0.13% (n = 310,000). AID 2550;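 active = B-score of the integrated fluorescence ratio above library mean plus 3 SD, and starting fluorescence ratio within library mean plus 5 SD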;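 note: higher score means more depolarization so channel activation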
# TRPC6 inhibitor = mouse TRPC6 channel inhibition. Q61143. HEK293-TRPC6, membrane potential dye, ACh-evoked depolarization; hits give low values. B-score at 10 µM. actives 1.1% (n = 310,000). AID 2553;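 active = B-score under library mean minus 3 SD, initial fluorescence not abnormally high, positive integrated signal ratio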;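 note: B-score derived from integrated fluorescence ratio over the kinetic read; more negative B-score means stronger inhibition of depolarization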
# TRPC4 inh = TRPC4 (mouse) channel inhibition | actives 0.39% (n = 300,000) | B-score at 10 µM | HEK293 TRPC4beta/mu-opioid, DAMGO-evoked Fluo4 calcium flux; hits give low values | AID 2247;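 active = B-score over 3 SD under the library average, no early fluorescence shift, positive overall ratio signal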
#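 Assay system – HEK293 line stably carrying TRPC4beta and mu-opioid receptor · Doses – single dose · Detection – Fluo4 calcium-dye fluorescence, kinetic read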
# TRPC4 agonist = opens the mouse TRPC4 cation channel; Q9QUQ5; HEK293 TRPC4beta/mu-opioid, Fluo4 calcium fluorescence; hits give high values; B-score at 10 µM; actives 0.49% (n = 310,000); AID 2237;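 active = B-score above 5 SD of library B-scores, and initial fluorescence ratio not above library mean plus 5 SD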;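 note: positive B-score marks a calcium rise read as TRPC4 activation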
#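 System: HEK293 cells stably co-expressing mouse TRPC4beta and mu-opioid receptor; Schedule: Fluo4 dye loading 45 min at room temperature, 110 s recording; Detection: Fluo4 fluorescence, kinetic; Evaluation: B-scored integrated calcium fluorescence ratio; Controls: buffer (low) and maximal DAMGO (high).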
# TRPC4 sel inh 2 = second check of whether TRPC6 inhibitors also affect mouse TRPC4; shares compounds with TRPC6 inhibitor; HEK293 TRPC4/MOR, membrane potential dye fluorescence; channel activated by saturating DAMGO dose; inhibition, % at 10 µM; actives 42% (n = 920); AID 2776;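 active = compounds whose fluorescence signal differed from control wells by over 3 SD, either direction, in both duplicate plates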
# TRPC4 spec = mouse TRPC4 off-target activity of TRPC6 inhibitors. shares compounds with TRPC6 inhibitor. HEK293 TRPC4/mu-opioid, membrane potential fluorescence. activity change, negative = inhibition, % at 10 µM. actives 61% (n = 920). AID 2777;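 active = rise or fall in signal beyond 3 SD of buffer-only wells in both replicate plates, either sign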;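 note: integrated kinetic ratio of fluorescence range over baseline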
# HEK293 MPD ctr 2-1 = second check of TRPC6 inhibitor effects in parental HEK293 cells. shares compounds with TRPC6 inhibitor. parental HEK293 membrane potential dye fluorescence; maximal acetylcholine challenge after compound addition. signal change vs control, % at 10 µM. actives 31% (n = 920);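 active = membrane potential signal moving either way by over 3 SD of the maximum-effect control, in both duplicate plates, meaning non-specific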
# HEK293 MPD ctr-1 = parental HEK293 nonspecific activity of TRPC6 inhibitors; shares compounds with TRPC6 inhibitor; parental HEK293 membrane potential dye fluorescence; membrane potential signal change, % at 10 µM; actives 60% (n = 920); AID 2780;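 active = membrane potential signal shifting up or down by more than 3 SD of buffer-only wells, on both duplicate plates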
# HEK293 MPD ctr-2 = checks TRPC6 modulator effects in parental HEK293 cells. shares compounds with TRPC6 inhibitor. membrane potential dye fluorescence. membrane potential signal change, % at 10 µM. actives 51% (n = 2,400). AID 488924;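 active = membrane potential signal moves up or down beyond 5 SD from buffer-only wells, on both duplicate plates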
# HEK293 MPD ctr 2-2 = parental HEK293 nonspecific activity of TRPC6 modulators, second screen | membrane potential dye fluorescence; after compound, maximal acetylcholine stimulation | AID 488926 | shares compounds with TRPC6 inhibitor | inhibition, % at 10 µM | actives 14% (n = 2,400);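 active = membrane potential signal drops by more than 5 SD from the mean control signal, in both duplicate plates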;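 note: plate controls were acetylcholine ECmax control wells for no effect and buffer only wells for full effect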
# TRPC4 ctr mod = mouse TRPC4 off-target activity of TRPC6 modulators; HEK293 TRPC4/mu-opioid, membrane potential fluorescence; actives 69% (n = 2,400); percent change from control (negative = decrease, positive = increase), % at 10 µM; shares compounds with TRPC6 inhibitor;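 active = membrane potential signal moved up or down beyond 5 SD of buffer control wells, in both duplicate plates, actives on both sides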;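 note: plate controls were assay buffer wells for no effect and DAMGO maximal-effect wells for full effect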
# TRPC4/MOR inh 2 = second selectivity test of TRPC6 modulators against mouse TRPC4; shares compounds with TRPC6 inhibitor; HEK293 TRPC4/mu-opioid, membrane potential dye fluorescence; stimulated with maximal-effect DAMGO; inhibition, % at 10 µM; actives 55% (n = 2,400);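 active = drop in membrane potential signal beyond 5 SD of the control wells in both duplicate plates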;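 note: TRPC4 counter screen for TRPC6 hits run under conditions tuned for TRPC6 not TRPC4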
# TRPC6 inh conf = mouse TRPC6 inhibitor confirmation. shares compounds with TRPC6 inhibitor. HEK293-TRPC6, membrane potential dye, ACh-evoked depolarization. inhibition, % at 10 µM. actives 43% (n = 3,300). AID 488960;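 active = fluorescence ratio falls more than 5 SD below the full-stimulation control mean, in both duplicate runs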;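 note: integrated fluorescence ratio of peak minus minimum over baseline after agonist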
# TRPC6 act confirm = mouse TRPC6 activator confirmation; shares compounds with TRPC6 inhibitor; HEK293-TRPC6 membrane potential dye fluorescence, FDSS; activation, % at 10 µM; actives 11% (n = 2,800);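 active = ratio signal rise beyond 5 SD above unstimulated control wells' mean, seen in both duplicate runs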;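 note: plate controls were buffer EC0 wells for no effect and acetylcholine ECmax response for full effect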
# * marks the source's active call; other numbers are inactive results; i = inactive; . = no result given. Shown are actives, neighbours in structure and some others; about 2.3% of the full set was active somewhere.
SMILES,TRPC4 PAM,TRPC6 activator,TRPC6 inhibitor,TRPC4 inh,TRPC4 agonist,HEK293 MPD ctr-2,HEK293 MPD ctr 2-2,TRPC4 ctr mod,TRPC4/MOR inh 2,TRPC6 inh conf,TRPC6 act confirm,others
Cc1ccc2nc3c(cc(C(=O)NCCN4CCOCC4)c(=N)n3CCCN3CCOCC3)c(=O)n2c1,i,i,-7.5*,i,i,.,.,.,.,83%*,.,TRPC4 sel inh 2=72%*;TRPC4 spec=i;HEK293 MPD ctr 2-1=-174%*;HEK293 MPD ctr-1=i
Cc1cc(N2CCN(C)CC2)nc2ccc(NC(=O)CCC(=O)NCCCOC(C)C)cc12,i,i,i,i,i,.,.,.,.,.,.,
Cc1nc(Nc2ccncc2)c2oc3ccccc3c2n1,i,i,-6.4*,i,i,106%*,113%*,11%*,i,56%*,i,
N#Cc1c2c(c(NCc3ccco3)n3c1nc1ccccc13)CCC2,i,i,i,i,i,.,.,.,.,.,.,
Cc1ccc(-c2n[nH]c(=S)n2Cc2ccccc2)cc1,i,i,-5*,i,i,i,i,i,i,i,i,
O=C(Nc1ccccc1)Nc1ncc([N+](=O)[O-])s1,i,i,-7.4*,i,i,.,.,.,.,96%*,.,TRPC4 sel inh 2=54%*;TRPC4 spec=43%*;HEK293 MPD ctr 2-1=i;HEK293 MPD ctr-1=21%*
CC(=O)c1ccc2cccc3c2c1N=CN3C,i,i,-8.9*,i,i,-146%*,68%*,-66%*,50%*,50%*,i,
CCc1cc(-c2[nH]ncc2-c2ccc3c(c2)OCO3)c(O)cc1O,i,i,-5.3*,i,i,i,i,i,70%*,65%*,i,
CN(C)S(=O)(=O)c1ccc(Cl)c(NC(=O)c2ccncc2)c1,i,i,i,i,i,.,.,.,.,.,.,
CCc1ccc(OCc2ccc(C(=O)NCc3ccccn3)o2)cc1,25*,i,i,i,i,.,.,.,.,.,.,
NS(=O)(=O)c1ccc(CCNC(=O)COC(=O)/C=C/c2ccc(Cl)cc2)cc1,i,i,-5.4*,i,i,i,i,i,i,i,i,
Cc1cc(C)c2nc(N3CCC(C(=O)NCC4CCCO4)CC3)sc2c1 (stereo not given),i,i,i,i,i,.,.,.,.,.,.,
O=C(Nc1ccccc1NC(=O)c1c(F)cccc1F)c1c(F)cccc1F,i,i,-5.8*,i,i,i,i,i,i,i,i,
CCOc1ccc(N2C(=O)CC(NNc3nc4ccccc4s3)C2=O)cc1 (stereo not given),i,i,i,i,i,.,.,.,.,.,.,
Cc1ccc2nc(C)c3c(c2c1)N(c1ccc(F)cc1)CC3,i,i,-9.6*,-6*,i,.,.,.,.,105%*,i,TRPC4 sel inh 2=34%*;TRPC4 spec=i;HEK293 MPD ctr 2-1=27%*;HEK293 MPD ctr-1=-194%*
Cc1ccccc1-c1nc(CS(=O)(=O)CC(=O)NCCCN2CCOCC2)c(C)o1,i,i,i,i,i,.,.,.,.,.,.,
CN(C)CCNc1nc(-c2ccccc2)nnc1C(F)(F)F,i,i,i,i,i,.,.,.,.,.,.,
COc1ccc(Nc2ccnc3ccccc23)cc1,i,i,-8.5*,i,i,.,.,.,.,54%*,i,TRPC4 sel inh 2=54%*;TRPC4 spec=-25%*;HEK293 MPD ctr 2-1=i;HEK293 MPD ctr-1=-284%*
Cc1ccc2nc3c(cc(C(=O)NC4CCCCC4)c(=N)n3C3CCCCC3)c(=O)n2c1,i,i,-7.8*,i,i,-132%*,i,-31%*,43%*,36%*,i,
COc1ccc(NC(=O)CSc2nnc(Cc3cccs3)n2C)cc1,i,i,i,i,i,.,.,.,.,.,.,
CCOc1cccc(C(=O)Nc2ccccc2C(=O)N2CCN(C)CC2)c1,i,i,i,i,i,.,.,.,.,.,.,
COc1ccc(OC)c(NC(=O)c2cc(OC(C)=O)cc(C(=O)Nc3cc(OC)ccc3OC)c2)c1,i,i,i,i,i,.,.,.,.,.,.,
CCOC(=O)C1CCN(Cc2nnc(-c3ccccc3C)o2)CC1,i,i,i,i,i,.,.,.,.,.,.,
CN1CCN(C(c2ccc(F)cc2)c2nnnn2Cc2cccs2)CC1 (stereo not given),i,i,i,i,i,.,.,.,.,.,.,
CCOCCOc1nc(C)cc(C)c1S(=O)(=O)c1ccccc1C,i,i,i,i,i,.,.,.,.,.,.,
C(=N\n1cnnc1)/c1ccc2ncccc2c1,i,i,-7.7*,i,i,-280%*,i,-37%*,50%*,i,i,
CN(Cc1ccccc1)C(=O)CCC1CCN(S(C)(=O)=O)CC1,i,i,i,i,i,.,.,.,.,.,.,
